These results are taken from ChEMBL document CHEMBL1914339, “Design, synthesis and biological evaluation of pyridine acyl sulfonamide derivatives as novel COX-2 inhibitors” (Bioorg Med Chem, 2011).

Each structure is given as a SMILES string.

Sequence of Prostaglandin G/H synthase 2 (Mus musculus) (Q05769 whole entry, looked up): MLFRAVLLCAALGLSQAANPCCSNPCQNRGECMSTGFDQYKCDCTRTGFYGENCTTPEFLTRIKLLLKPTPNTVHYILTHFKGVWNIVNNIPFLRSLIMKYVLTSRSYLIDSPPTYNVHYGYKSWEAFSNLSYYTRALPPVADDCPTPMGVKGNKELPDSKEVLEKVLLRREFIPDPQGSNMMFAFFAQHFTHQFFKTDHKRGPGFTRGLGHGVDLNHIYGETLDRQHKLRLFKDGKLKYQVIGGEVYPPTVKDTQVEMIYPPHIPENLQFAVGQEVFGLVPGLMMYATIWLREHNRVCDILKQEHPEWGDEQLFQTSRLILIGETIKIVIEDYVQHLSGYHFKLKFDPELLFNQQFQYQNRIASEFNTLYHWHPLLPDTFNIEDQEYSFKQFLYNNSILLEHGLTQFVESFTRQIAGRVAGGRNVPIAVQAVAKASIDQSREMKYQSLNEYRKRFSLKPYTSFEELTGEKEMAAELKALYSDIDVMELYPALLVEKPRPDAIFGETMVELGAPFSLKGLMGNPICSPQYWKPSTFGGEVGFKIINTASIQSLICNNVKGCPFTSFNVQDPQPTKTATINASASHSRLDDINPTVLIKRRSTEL

One assay relates to HepG2. Description: Antiproliferative activity against human HepG2 cells after 48 hrs by MTT colorimetric assay. Type of assay: functional, cell-based. As to conditions: HepG2, 48 h. The procedure, abridged:
(§1)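 Cells seeded at 2 × 10⁴ cells/ml and grown 24 h, then exposed in exponential growth to final compound concentrations of 0.1 to 100 for 48 h. Survival read by MTT (0.5 mg/mL in DMEM, 4 h) with absorbance at 570 nm. Three replicate wells per concentration; each assay run at least three times.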
A general note: Formazan colour is commonly taken as a measure of viable cells.
Take `O=C(NS(=O)(=O)c1ccc(Cl)cc1)c1ccncc1`: the half-maximal inhibitory concentration (IC50) worked out at 7.9 µM.
The compound `O=C(NS(=O)(=O)c1ccccc1)c1cncc(C(=O)NS(=O)(=O)c2ccccc2)c1` returned an IC50 of 9.2 µM.
Still for that read-out and setting: as for `O=C(NS(=O)(=O)c1ccc(Cl)cc1)c1cccnc1`, the figure is 8.6 µM; as for `Cc1ccc(S(=O)(=O)NC(=O)c2cccnc2)cc1`, 12.3 µM.
On the same count and under the same terms, the result for `O=C(NS(=O)(=O)c1ccc(F)cc1)c1ccccn1` reads 8.5 µM; that for `O=C(NS(=O)(=O)c1ccc(F)cc1)c1cncc(C(=O)NS(=O)(=O)c2ccc(F)cc2)c1`, 6.2 µM.
Turning to `O=C(NS(=O)(=O)c1ccc(Br)cc1)c1cncc(C(=O)NS(=O)(=O)c2ccc(Br)cc2)c1`, it took 3.3 µM to reach half-maximal inhibition (IC50).
Same read-out and setting: the result for `O=C(NS(=O)(=O)c1ccc(Br)cc1)c1ccccn1` reads 5 µM; that for `Cc1ccc(S(=O)(=O)NC(=O)c2cccc(C(=O)NS(=O)(=O)c3ccc(C)cc3)n2)cc1`, 4.2 µM; that for `Cc1ccc(S(=O)(=O)NC(=O)c2cncc(C(=O)NS(=O)(=O)c3ccc(C)cc3)c2)cc1`, 10 µM.
Take `O=C(NS(=O)(=O)c1ccc(F)cc1)c1cccnc1`: the IC50 was determined as 9 µM.
For `Cc1ccc(S(=O)(=O)NC(=O)c2ccncc2)cc1`, the IC50 is 20.2 µM.

The target in another assay is Prostaglandin G/H synthase 1 (Mus musculus) (UniProt P22437).
Sequence of Prostaglandin G/H synthase 1 (Mus musculus) (P22437 whole entry, looked up): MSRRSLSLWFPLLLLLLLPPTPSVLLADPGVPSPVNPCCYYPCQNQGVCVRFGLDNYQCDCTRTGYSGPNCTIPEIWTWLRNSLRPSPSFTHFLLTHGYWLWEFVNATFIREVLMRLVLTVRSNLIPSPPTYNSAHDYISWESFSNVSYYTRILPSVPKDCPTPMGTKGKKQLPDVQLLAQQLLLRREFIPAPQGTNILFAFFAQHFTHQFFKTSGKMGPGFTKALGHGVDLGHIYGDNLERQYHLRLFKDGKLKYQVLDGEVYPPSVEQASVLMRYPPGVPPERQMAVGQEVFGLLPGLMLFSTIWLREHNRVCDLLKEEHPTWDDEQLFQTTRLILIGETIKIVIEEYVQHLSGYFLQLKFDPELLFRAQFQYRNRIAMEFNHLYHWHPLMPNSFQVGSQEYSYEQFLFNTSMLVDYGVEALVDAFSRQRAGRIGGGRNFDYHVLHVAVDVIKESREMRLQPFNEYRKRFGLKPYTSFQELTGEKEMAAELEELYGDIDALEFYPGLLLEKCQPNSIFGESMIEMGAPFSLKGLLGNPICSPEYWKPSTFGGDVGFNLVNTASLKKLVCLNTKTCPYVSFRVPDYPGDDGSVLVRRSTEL
Conditions: not given
`O=C(NS(=O)(=O)c1ccc(Cl)cc1)c1ccncc1`: half-maximal inhibition (IC50) was put at 41.2 µM.
The same measure, in the same setting: as for `O=C(NS(=O)(=O)c1ccccc1)c1cncc(C(=O)NS(=O)(=O)c2ccccc2)c1`, the figure is 36.9 µM; as for `O=C(NS(=O)(=O)c1ccc(Cl)cc1)c1cccnc1`, 35.8 µM.
On the same count and under the same terms, as for `Cc1ccc(S(=O)(=O)NC(=O)c2cccnc2)cc1`, the figure is > 50 µM; as for `O=C(NS(=O)(=O)c1ccc(F)cc1)c1ccccn1`, 43.8 µM; as for `O=C(NS(=O)(=O)c1ccc(F)cc1)c1cncc(C(=O)NS(=O)(=O)c2ccc(F)cc2)c1`, 40.2 µM.
The same measure, in the same setting: the result for `O=C(NS(=O)(=O)c1ccc(Br)cc1)c1cncc(C(=O)NS(=O)(=O)c2ccc(Br)cc2)c1` reads 42.5 µM.
Turning to `O=C(NS(=O)(=O)c1ccc(Br)cc1)c1ccccn1`, the IC50 is > 50 µM.
Still for that read-out and setting: as for `Cc1ccc(S(=O)(=O)NC(=O)c2cccc(C(=O)NS(=O)(=O)c3ccc(C)cc3)n2)cc1`, the figure is 39.8 µM; as for `Cc1ccc(S(=O)(=O)NC(=O)c2cncc(C(=O)NS(=O)(=O)c3ccc(C)cc3)c2)cc1`, > 50 µM.
Same read-out and setting: as for `O=C(NS(=O)(=O)c1ccc(F)cc1)c1cccnc1`, the figure is > 50 µM.
On the same count and under the same terms, the result for `Cc1ccc(S(=O)(=O)NC(=O)c2ccncc2)cc1` reads > 50 µM.

The test system of another assay is B16-F10. Description: Antiproliferative activity against mouse B16F10 cells after 48 hrs by MTT colorimetric assay. Type of assay: functional, cell-based. As to conditions: B16-F10, 48 h. The procedure, abridged: as §1
`O=C(NS(=O)(=O)c1ccc(Cl)cc1)c1ccncc1`: the IC50 came out at 12.4 µM.
In the case of `O=C(NS(=O)(=O)c1ccccc1)c1cncc(C(=O)NS(=O)(=O)c2ccccc2)c1`, the half-maximal inhibitory concentration (IC50) came to 11.3 µM.
Still for that read-out and setting: as for `O=C(NS(=O)(=O)c1ccc(Cl)cc1)c1cccnc1`, the figure is 11.9 µM; as for `Cc1ccc(S(=O)(=O)NC(=O)c2cccnc2)cc1`, 18.5 µM; as for `O=C(NS(=O)(=O)c1ccc(F)cc1)c1ccccn1`, 10.9 µM.
Still for that read-out and setting: as for `O=C(NS(=O)(=O)c1ccc(F)cc1)c1cncc(C(=O)NS(=O)(=O)c2ccc(F)cc2)c1`, the figure is 8.8 µM.
The same measure, in the same setting: the result for `O=C(NS(=O)(=O)c1ccc(Br)cc1)c1cncc(C(=O)NS(=O)(=O)c2ccc(Br)cc2)c1` reads 7.2 µM.
On to `O=C(NS(=O)(=O)c1ccc(Br)cc1)c1ccccn1`, for which the IC50 came to 8.5 µM.
`Cc1ccc(S(=O)(=O)NC(=O)c2cccc(C(=O)NS(=O)(=O)c3ccc(C)cc3)n2)cc1` yielded a half-maximal inhibitory concentration (IC50) of 12.2 µM.
The same measure, in the same setting: as for `Cc1ccc(S(=O)(=O)NC(=O)c2cncc(C(=O)NS(=O)(=O)c3ccc(C)cc3)c2)cc1`, the figure is 9.2 µM.
Same read-out and setting: the result for `O=C(NS(=O)(=O)c1ccc(F)cc1)c1cccnc1` reads 13.8 µM; that for `Cc1ccc(S(=O)(=O)NC(=O)c2ccncc2)cc1`, 16.2 µM.

Another assay has as its target Prostaglandin G/H synthase 2 (Mus musculus) (UniProt Q05769).
Conditions: not given
In the case of `O=C(NS(=O)(=O)c1ccc(Cl)cc1)c1ccncc1`, the IC50 amounted to 12.6 µM.
Still for that read-out and setting: as for `O=C(NS(=O)(=O)c1ccccc1)c1cncc(C(=O)NS(=O)(=O)c2ccccc2)c1`, the figure is 7.9 µM; as for `O=C(NS(=O)(=O)c1ccc(Cl)cc1)c1cccnc1`, 6.6 µM; as for `Cc1ccc(S(=O)(=O)NC(=O)c2cccnc2)cc1`, 18.2 µM.
The same measure, in the same setting: the result for `O=C(NS(=O)(=O)c1ccc(F)cc1)c1ccccn1` reads 6.3 µM; that for `O=C(NS(=O)(=O)c1ccc(F)cc1)c1cncc(C(=O)NS(=O)(=O)c2ccc(F)cc2)c1`, 5.6 µM; that for `O=C(NS(=O)(=O)c1ccc(Br)cc1)c1cncc(C(=O)NS(=O)(=O)c2ccc(Br)cc2)c1`, 2.8 µM.
The same measure, in the same setting: as for `O=C(NS(=O)(=O)c1ccc(Br)cc1)c1ccccn1`, the figure is 3.6 µM; as for `Cc1ccc(S(=O)(=O)NC(=O)c2cccc(C(=O)NS(=O)(=O)c3ccc(C)cc3)n2)cc1`, 5.6 µM; as for `Cc1ccc(S(=O)(=O)NC(=O)c2cncc(C(=O)NS(=O)(=O)c3ccc(C)cc3)c2)cc1`, 8.5 µM.
`O=C(NS(=O)(=O)c1ccc(F)cc1)c1cccnc1` had an IC50 of 11.7 µM.
Same read-out and setting: the result for `Cc1ccc(S(=O)(=O)NC(=O)c2ccncc2)cc1` reads 19.4 µM.

For a further assay, the system named is MCF7. Put plainly: Antiproliferative activity against human MCF7 cells after 48 hrs by MTT colorimetric assay. Format: functional, cell-based. As to conditions: MCF7, 48 h. The essentials:
as §1
On to `O=C(NS(=O)(=O)c1ccc(Cl)cc1)c1ccncc1`, for which the half-maximal inhibitory concentration (IC50) came out at 10.1 µM.
`O=C(NS(=O)(=O)c1ccccc1)c1cncc(C(=O)NS(=O)(=O)c2ccccc2)c1` returned a concentration for half-maximal inhibition (IC50) of 10.6 µM.
On the same count and under the same terms, the result for `O=C(NS(=O)(=O)c1ccc(Cl)cc1)c1cccnc1` reads 10.1 µM; that for `Cc1ccc(S(=O)(=O)NC(=O)c2cccnc2)cc1`, 15.5 µM; that for `O=C(NS(=O)(=O)c1ccc(F)cc1)c1ccccn1`, 11 µM.
Still for that read-out and setting: the result for `O=C(NS(=O)(=O)c1ccc(F)cc1)c1cncc(C(=O)NS(=O)(=O)c2ccc(F)cc2)c1` reads 7.9 µM; that for `O=C(NS(=O)(=O)c1ccc(Br)cc1)c1cncc(C(=O)NS(=O)(=O)c2ccc(Br)cc2)c1`, 4.1 µM.
Same read-out and setting: as for `O=C(NS(=O)(=O)c1ccc(Br)cc1)c1ccccn1`, the figure is 6.8 µM; as for `Cc1ccc(S(=O)(=O)NC(=O)c2cccc(C(=O)NS(=O)(=O)c3ccc(C)cc3)n2)cc1`, 6.2 µM; as for `Cc1ccc(S(=O)(=O)NC(=O)c2cncc(C(=O)NS(=O)(=O)c3ccc(C)cc3)c2)cc1`, 10.8 µM.
As to `O=C(NS(=O)(=O)c1ccc(F)cc1)c1cccnc1`, the IC50 was found to be 10.6 µM.
The same measure, in the same setting: the result for `Cc1ccc(S(=O)(=O)NC(=O)c2ccncc2)cc1` reads 14.1 µM.

The subject of the next assay is RAW264.7. Put plainly: Antiinflammatory activity in mouse RAW264.7 cells assessed as inhibition of LPS-induced PGE2 production. Type of assay: functional, cell-based.
Conditions: not given
Take `O=C(NS(=O)(=O)c1ccc(Cl)cc1)c1ccncc1`: the IC50 is 8.9 µM.
Same read-out and setting: the result for `O=C(NS(=O)(=O)c1ccccc1)c1cncc(C(=O)NS(=O)(=O)c2ccccc2)c1` reads 2.6 µM; that for `O=C(NS(=O)(=O)c1ccc(Cl)cc1)c1cccnc1`, 3.2 µM.
Still for that read-out and setting: the result for `Cc1ccc(S(=O)(=O)NC(=O)c2cccnc2)cc1` reads 8.8 µM; that for `O=C(NS(=O)(=O)c1ccc(F)cc1)c1ccccn1`, 3.3 µM; that for `O=C(NS(=O)(=O)c1ccc(F)cc1)c1cncc(C(=O)NS(=O)(=O)c2ccc(F)cc2)c1`, 1.9 µM.
For `O=C(NS(=O)(=O)c1ccc(Br)cc1)c1cncc(C(=O)NS(=O)(=O)c2ccc(Br)cc2)c1`, the IC50 worked out at 1.2 µM.
Regarding `O=C(NS(=O)(=O)c1ccc(Br)cc1)c1ccccn1`, the IC50 was found to be 1.9 µM.
On the same count and under the same terms, the result for `Cc1ccc(S(=O)(=O)NC(=O)c2cccc(C(=O)NS(=O)(=O)c3ccc(C)cc3)n2)cc1` reads 2.1 µM.
The same measure, in the same setting: the result for `Cc1ccc(S(=O)(=O)NC(=O)c2cncc(C(=O)NS(=O)(=O)c3ccc(C)cc3)c2)cc1` reads 2.2 µM; that for `O=C(NS(=O)(=O)c1ccc(F)cc1)c1cccnc1`, 8.6 µM; that for `Cc1ccc(S(=O)(=O)NC(=O)c2ccncc2)cc1`, 9.8 µM.

One may read the IC50 as the concentration needed to halve the response being measured.
